According to ChEMBL document CHEMBL1143425, “Paradoxical growth effect of caspofungin observed on biofilms and planktonic cells of five different Candida species” (2007):
Calls of active or inactive are those of the source.

Key:
Candida metapsilosis [1] = experiment: Antimicrobial activity against Candida metapsilosis BR-A40 grown as biofilm assessed as concentration producing paradoxical growth after 48 hrs by XTT reduction assay; type: functional
Summary of the method: (§1)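 Sabouraud-grown cells were shaken overnight (18 h, 120 rpm, 35°C) in RPMI 1640 with MOPS at pH 7.0, then washed and set at ~1 × 10^7 cells/ml. Attachment lasted 1.5 h at 37°C, and growth ran 24 h before challenge. Caspofungin was added in RPMI at 2–1,024 μg/ml (10 doublings) for 48 h at 35°C with shaking. XTT-menadione was read at 490 nm after 1 h at 35°C in the dark, with blank wells subtracted. MIC was taken as 50% reduction versus drug-free wells, and PG as >50% of control above MIC. Assays were run in duplicate.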

Candida albicans [2] = experiment: Antimicrobial activity against Candida albicans BR-A2 grown as biofilm after 48 hrs by XTT reduction assay; type: functional
Summary of the method: (§2)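 Isolates were grown on Sabouraud agar (30°C, 24 h), then overnight in RPMI 1640 with MOPS, pH 7.0, at 35°C with shaking. Cells were washed and set to ~1 × 10^7 cells/ml, attached 1.5 h at 37°C, and grown 24 h. Biofilms were then exposed to caspofungin in 10 twofold dilutions (2–1,024 μg/ml) for 48 h at 35°C with shaking. Read-out was XTT-menadione, 1 h, 35°C, dark, A490, cell-free blank subtracted. MIC was the 50% drop in activity versus drug-free control. Tested in duplicate.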

Candida metapsilosis [3] = experiment: Antimicrobial activity against Candida metapsilosis BR-A41 grown as planktonic cell assessed as paradoxical growth after 48 hrs by XTT reduction assay; type: functional, organism-based
Summary of the method: (§3)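 Planktonic cells were tested by CLSI M27-A2 broth microdilution with caspofungin in water, incubated 48 h. XTT-menadione was added to each well, plates were held 1 h at 35°C in the dark and centrifuged, and supernatant absorbance was read at 490 nm. MIC was defined as 50% decrease in metabolic activity versus drug-free control. PG was defined as ≥20% of control activity at concentrations above MIC.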

Candida orthopsilosis [4] = experiment: Antimicrobial activity against Candida orthopsilosis BR-A39 grown as planktonic cell assessed as paradoxical growth after 48 hrs by XTT reduction assay; type: functional, organism-based; summary of the method: as §3
Candida parapsilosis [5] = experiment: Antimicrobial activity against Candida parapsilosis BR-A25 grown as planktonic cell after 48 hrs by XTT reduction assay; type: functional; conditions: Lodderomyces parapsilosis
Summary of the method: (§4)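 Planktonic broth microdilution followed CLSI M27-A2, with caspofungin dissolved in water. After 48 h, XTT-menadione was added to the wells and plates were kept 1 h at 35°C in the dark. Plates were then centrifuged and supernatant A490 was read. MIC was the lowest concentration giving a 50% decrease in metabolic activity versus drug-free control. Paradoxical growth was defined as ≥20% of control activity above the MIC.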

Candida metapsilosis [6] = experiment: Antimicrobial activity against Candida metapsilosis BR-A41 grown as planktonic cell after 48 hrs by XTT reduction assay; type: functional; conditions: Lodderomyces metapsilosis; summary of the method: as §3
Candida orthopsilosis [7] = experiment: Antimicrobial activity against Candida orthopsilosis BR-A36 grown as planktonic cell assessed as paradoxical growth after 48 hrs by XTT reduction assay; type: functional, organism-based; summary of the method: as §3
Candida albicans [8] = experiment: Effect on morphology in Candida albicans grown as biofilm assessed as inhibition of hyphae and pseudohyphae at 32 ug/ml after 48 hrs; type: functional, organism-based
Summary of the method: (§5)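 Biofilms formed in RPMI 1640 wells were exposed to caspofungin for 48 h and compared with drug-free control wells. Wells were examined in the plate under an inverted light microscope at ×200 and photographed.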

Candida parapsilosis [9] = experiment: Antimicrobial activity against Candida parapsilosis BR-A30 grown as biofilm assessed as paradoxical growth after 48 hrs by XTT reduction assay; type: functional, organism-based
Summary of the method: (§6)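 Clinical isolates were grown overnight (18 h, 35°C, 120 rpm) in RPMI 1640 with MOPS, pH 7.0, then washed and set to ~1 × 10^7 cells/ml. Cells attached for 1.5 h at 37°C, 75 rpm, then biofilms grew 24 h. Caspofungin was given as doubling dilutions of 2–1,024 μg/ml for 48 h at 35°C, 75 rpm. Read-out was XTT-menadione in PBS, 1 h at 35°C in the dark, A490, cell-free blank subtracted. MIC was a 50% drop in activity versus drug-free; PG was >50% of control above MIC. Run in duplicate.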

Candida tropicalis [10] = experiment: Antimicrobial activity against Candida tropicalis BR-A24 grown as biofilm after 48 hrs by XTT reduction assay; type: functional; summary of the method: as §2
Candida parapsilosis [11] = experiment: Antimicrobial activity against Candida parapsilosis BR-A28 grown as planktonic cell after 48 hrs by XTT reduction assay; type: functional; conditions: Lodderomyces parapsilosis; summary of the method: as §4
Candida metapsilosis [12] = experiment: Antimicrobial activity against Candida metapsilosis BR-A44 grown as planktonic cell after 48 hrs by XTT reduction assay; type: functional; conditions: Lodderomyces metapsilosis; summary of the method: as §3
Candida metapsilosis [13] = experiment: Antimicrobial activity against Candida metapsilosis BR-A42 grown as planktonic cell assessed as paradoxical growth after 48 hrs by XTT reduction assay; type: functional, organism-based; summary of the method: as §3
Candida orthopsilosis [14] = experiment: Antimicrobial activity against Candida orthopsilosis BR-A37 grown as biofilm after 48 hrs by XTT reduction assay; type: functional; conditions: Lodderomyces orthopsilosis; summary of the method: as §2
Candida orthopsilosis [15] = experiment: Effect on morphology in Candida orthopsilosis grown as biofilm assessed as inhibition of hyphae and pseudohyphae at 32 ug/ml after 48 hrs; type: functional, organism-based; summary of the method: as §5
Candida albicans [16] = experiment: Antimicrobial activity against Candida albicans BR-A7 grown as planktonic cell after 48 hrs by XTT reduction assay; type: functional; summary of the method: as §4
Candida parapsilosis [17] = experiment: Antimicrobial activity against Candida parapsilosis BR-A28 grown as biofilm assessed as concentration producing paradoxical growth after 48 hrs by XTT reduction assay; type: functional; summary of the method: as §6
Candida tropicalis [18] = experiment: Antimicrobial activity against Candida tropicalis BR-A14 grown as biofilm assessed as paradoxical growth after 48 hrs by XTT reduction assay; type: functional, organism-based; summary of the method: as §6
Candida orthopsilosis [19] = experiment: Antimicrobial activity against Candida orthopsilosis BR-A37 grown as planktonic cell assessed as concentration producing paradoxical growth after 48 hrs by XTT reduction assay; type: functional; summary of the method: as §3
Candida orthopsilosis [20] = experiment: Antimicrobial activity against Candida orthopsilosis BR-A33 grown as biofilm assessed as concentration producing paradoxical growth after 48 hrs by XTT reduction assay; type: functional; summary of the method: as §1
Candida tropicalis [21] = experiment: Antimicrobial activity against Candida tropicalis BR-A9 grown as planktonic cell after 48 hrs by XTT reduction assay; type: functional; summary of the method: as §4
Candida parapsilosis [22] = experiment: Antimicrobial activity against Candida parapsilosis BR-A26 grown as biofilm after 48 hrs by XTT reduction assay; type: functional; conditions: Lodderomyces parapsilosis; summary of the method: as §6
Candida orthopsilosis [23] = experiment: Effect on morphology in Candida orthopsilosis grown as planktonic cells assessed as inhibition of hyphae and pseudohyphae at 64 ug/ml after 48 hrs; type: functional, organism-based
Summary of the method: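 Cells were taken from caspofungin-containing and drug-free wells of the planktonic broth microdilution test after 48 h. They were examined by light microscopy at ×400.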

Candida orthopsilosis [24] = experiment: Antimicrobial activity against Candida orthopsilosis BR-A34 grown as biofilm assessed as concentration producing paradoxical growth after 48 hrs by XTT reduction assay; type: functional; summary of the method: as §1
Candida parapsilosis [25] = experiment: Antimicrobial activity against Candida parapsilosis BR-A25 grown as biofilm after 48 hrs by XTT reduction assay; type: functional; conditions: Lodderomyces parapsilosis; summary of the method: as §2
Candida tropicalis [26] = experiment: Effect on morphology in Candida tropicalis grown as biofilm assessed as rounding and clumping at 8 ug/ml after 48 hrs; type: functional, organism-based
Summary of the method: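 Overnight RPMI 1640 cultures (MOPS, pH 7.0) were washed and set to about 1 × 10^7 cells/ml, then attached to polystyrene wells for 1.5 h at 37°C at 75 rpm. After 24 h biofilm growth, wells were washed and given doubling caspofungin dilutions (2–1,024 μg/ml in RPMI) for 48 h at 35°C at 75 rpm. Biofilms were viewed in situ by inverted light microscopy at ×200 alongside drug-free wells.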

CC[C@H](C)C[C@H](C)CCCCCCCCC(=O)N[C@H]1C[C@@H](O)[C@@H](NCCN)NC(=O)[C@@H]2[C@@H](O)CCN2C(=O)[C@H]([C@H](O)CCN)NC(=O)[C@H]([C@H](O)[C@@H](O)c2ccc(O)cc2)NC(=O)[C@@H]2C[C@@H](O)CN2C(=O)[C@H]([C@@H](C)O)NC1=O [CASPOFUNGIN]
32 µg/mL: Activity (Candida orthopsilosis [19]) | Activity (Candida orthopsilosis [20]) | Activity (Candida orthopsilosis [24])
inactive: Activity (Candida metapsilosis [3]) | Activity (Candida orthopsilosis [4]) | Activity (Candida orthopsilosis [7]) | Activity (Candida metapsilosis [13])
2 µg/mL: MIC (Candida albicans [2]) | MIC (Candida parapsilosis [5]) | MIC (Candida metapsilosis [6]) | MIC (Candida tropicalis [10]) | MIC (Candida parapsilosis [11]) | MIC (Candida metapsilosis [12]) | MIC (Candida orthopsilosis [14]) | MIC (Candida parapsilosis [25])
16 µg/mL: Activity (Candida metapsilosis [1]) | Activity (Candida parapsilosis [17])
active: Activity (Candida albicans [8]) | Activity (Candida parapsilosis [9]) | Activity (Candida orthopsilosis [15]) | Activity (Candida tropicalis [18]) | Activity (Candida orthopsilosis [23]) | Activity (Candida tropicalis [26])
1 µg/mL: MIC (Candida tropicalis [21])
256 µg/mL: MIC (Candida parapsilosis [22])
0.5 µg/mL: MIC (Candida albicans [16])
